From ChEMBL document CHEMBL1138950, “Benzimidazole derivatives bearing substituted biphenyls as hepatitis C virus NS5B RNA-dependent RNA polymerase inhibitors: structure-activity relationship studies and identification of a potent and highly selective inhibitor JTK-109” (J Med Chem, 2006)

Experiments:
[1] = Plasma concentration in rat at 30 mg/kg, po after 2 hrs; assay type: ADME, organism-based; parameters: dose 30 mg/kg, route oral
Outline: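 Rats dosed orally at 30 mg/kg; plasma sampled at 1 and 2 h; n = 2 or 3.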

[2] = target: T1, RNA-directed RNA polymerase (Hepacivirus hominis, UniProt O39930); experiment: Inhibition of HCV 3a NS5B RNA dependent RNA polymerase
Outline: (§1)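 IC50 from the mean of four independent experiments; standard deviations within 30% of the mean.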

[3] = target: DNA polymerase beta (Homo sapiens, UniProt P06746); experiment: Inhibition of DNA polymerase beta
[4] = system: Huh-5-2; experiment: Viability of Huh5-2 cells by MTT assay; assay type: functional; settings: Homo sapiens
[5] = target: T2, DNA polymerase alpha catalytic subunit (Homo sapiens, UniProt P09884); experiment: Inhibition of DNA polymerase alpha
T2 sequence (P09884 whole entry): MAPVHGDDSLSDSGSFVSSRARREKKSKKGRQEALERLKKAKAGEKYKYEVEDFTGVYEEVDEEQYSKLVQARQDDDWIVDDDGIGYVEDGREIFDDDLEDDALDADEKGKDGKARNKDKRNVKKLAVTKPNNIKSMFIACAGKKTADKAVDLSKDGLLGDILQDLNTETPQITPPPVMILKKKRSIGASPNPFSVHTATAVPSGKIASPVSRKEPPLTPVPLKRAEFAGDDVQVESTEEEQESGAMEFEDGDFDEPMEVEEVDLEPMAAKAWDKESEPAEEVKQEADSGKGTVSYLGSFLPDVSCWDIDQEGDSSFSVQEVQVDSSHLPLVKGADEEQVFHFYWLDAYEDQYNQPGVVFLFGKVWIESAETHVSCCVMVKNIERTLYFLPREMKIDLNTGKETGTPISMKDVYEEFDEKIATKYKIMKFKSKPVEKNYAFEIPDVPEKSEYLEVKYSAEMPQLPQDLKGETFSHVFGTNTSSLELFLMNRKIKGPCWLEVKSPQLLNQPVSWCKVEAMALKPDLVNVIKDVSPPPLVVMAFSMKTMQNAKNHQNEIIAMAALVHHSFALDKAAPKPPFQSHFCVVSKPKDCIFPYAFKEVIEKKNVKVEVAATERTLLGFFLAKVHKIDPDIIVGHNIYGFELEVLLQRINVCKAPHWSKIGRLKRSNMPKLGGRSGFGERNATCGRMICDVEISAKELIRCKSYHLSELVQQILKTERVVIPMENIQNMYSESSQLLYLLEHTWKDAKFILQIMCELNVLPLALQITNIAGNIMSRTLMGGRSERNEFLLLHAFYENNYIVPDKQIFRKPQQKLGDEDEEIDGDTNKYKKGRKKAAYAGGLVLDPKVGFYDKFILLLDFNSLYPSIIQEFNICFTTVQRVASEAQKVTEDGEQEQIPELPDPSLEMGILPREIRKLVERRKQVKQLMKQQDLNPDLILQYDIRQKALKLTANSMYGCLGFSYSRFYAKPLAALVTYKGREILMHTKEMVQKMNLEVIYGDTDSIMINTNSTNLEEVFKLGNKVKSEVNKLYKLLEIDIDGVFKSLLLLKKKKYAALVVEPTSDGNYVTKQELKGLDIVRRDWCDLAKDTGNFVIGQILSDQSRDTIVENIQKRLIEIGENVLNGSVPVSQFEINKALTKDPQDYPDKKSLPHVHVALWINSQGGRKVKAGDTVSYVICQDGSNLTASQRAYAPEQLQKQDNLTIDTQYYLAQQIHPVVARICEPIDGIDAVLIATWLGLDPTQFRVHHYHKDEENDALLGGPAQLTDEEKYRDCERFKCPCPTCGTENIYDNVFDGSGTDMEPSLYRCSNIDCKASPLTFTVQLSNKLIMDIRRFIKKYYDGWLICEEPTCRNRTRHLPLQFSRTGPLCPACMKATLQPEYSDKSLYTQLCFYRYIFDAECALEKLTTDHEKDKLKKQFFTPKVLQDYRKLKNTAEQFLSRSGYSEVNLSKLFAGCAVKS

[6] = target: T1, RNA-directed RNA polymerase; experiment: Inhibition of HCV 1a NS5B RNA dependent RNA polymerase; parameters: species or system Hepatitis C virus subtype 1a; outline: as §1
[7] = target: Human immunodeficiency virus type 1 reverse transcriptase (Human immunodeficiency virus 1, UniProt Q72547); experiment: Inhibition of HIV reverse transcriptase
[8] = Therapeutic index, CC50 for viability of Huh5-2 cells/EC50 for inhibition of HCV subgenomic RNA replication; assay type: cell-based, Huh-5-2; settings: human, read-out: Ratio CC50/EC50
[9] = system: Rattus norvegicus; experiment: Toxicity in rat up to 300 mg/kg/day after 4 weeks; assay type: organism-based; settings: in vivo, 672 h
[10] = target: Cytochrome P450 3A4 (Homo sapiens, UniProt P08684); experiment: Inhibition of CYP450 3A4; assay type: ADME
Cytochrome P450 3A4, sequence (P08684 whole entry): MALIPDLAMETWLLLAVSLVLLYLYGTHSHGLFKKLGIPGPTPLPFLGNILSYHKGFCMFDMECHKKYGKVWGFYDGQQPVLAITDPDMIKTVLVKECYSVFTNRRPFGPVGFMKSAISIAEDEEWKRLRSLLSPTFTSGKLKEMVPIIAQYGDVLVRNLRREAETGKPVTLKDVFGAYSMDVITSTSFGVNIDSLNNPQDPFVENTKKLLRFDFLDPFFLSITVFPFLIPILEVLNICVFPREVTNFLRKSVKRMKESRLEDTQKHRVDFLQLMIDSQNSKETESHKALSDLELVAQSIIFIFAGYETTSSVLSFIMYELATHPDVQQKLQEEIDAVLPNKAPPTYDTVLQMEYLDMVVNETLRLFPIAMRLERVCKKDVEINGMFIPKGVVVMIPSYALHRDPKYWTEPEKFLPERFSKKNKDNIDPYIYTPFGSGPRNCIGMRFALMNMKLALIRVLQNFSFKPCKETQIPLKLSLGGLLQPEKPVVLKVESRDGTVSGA

T1 sequence (O39930 whole entry): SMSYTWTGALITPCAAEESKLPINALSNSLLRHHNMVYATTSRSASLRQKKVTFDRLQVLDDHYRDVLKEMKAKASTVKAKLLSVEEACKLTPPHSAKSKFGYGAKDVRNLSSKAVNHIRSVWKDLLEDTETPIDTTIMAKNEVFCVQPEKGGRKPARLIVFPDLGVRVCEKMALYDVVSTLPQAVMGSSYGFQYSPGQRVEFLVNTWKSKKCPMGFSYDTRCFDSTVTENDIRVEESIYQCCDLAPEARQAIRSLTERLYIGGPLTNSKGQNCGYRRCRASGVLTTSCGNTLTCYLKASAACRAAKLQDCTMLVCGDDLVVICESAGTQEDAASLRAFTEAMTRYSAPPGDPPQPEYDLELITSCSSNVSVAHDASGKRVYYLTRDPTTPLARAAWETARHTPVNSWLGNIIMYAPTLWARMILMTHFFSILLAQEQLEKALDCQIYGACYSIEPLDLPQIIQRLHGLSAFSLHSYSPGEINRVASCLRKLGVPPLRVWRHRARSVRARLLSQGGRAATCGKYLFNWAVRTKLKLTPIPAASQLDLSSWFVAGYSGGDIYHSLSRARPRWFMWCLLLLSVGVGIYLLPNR

- concentration at 2 h [1]: 4.5 µM
- IC50 [2]: 0.061 µM
- IC50 [3]: > 10 µM
- IC50 [5]: > 10 µM
- IC50 [6]: 0.062 µM
- IC50 [7]: > 10 µM
- Inhibition [10]: Not Active
SMILES: O=C(O)c1ccc2c(c1)nc(-c1ccc(OCc3cc(N4CCCC4=O)ccc3-c3ccc(Cl)cc3)cc1F)n2C1CCCCC1
- CC50 [4]: 25 µM
- selectivity ratio [8]: 78
- Activity [9]: Non-toxic
